Rows were chosen to be rich in hits. Some 1.6% of all compounds tested hit in one or more screens of this group.
TRAIL sens C8: caspase-8 TRAIL sensitization | NB7+C8 cells + TRAIL, ATPlite viability luminescence | hit rate 1% among 360,000 | inhibition (viability loss, TRAIL sensitization), % at 10 µM;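 active = compounds causing at least 50% loss of cell viability in the single-dose screen, relative to plate controls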
FLuc stim CS: affects firefly luciferase, flagging false hits in luciferase stimulation screens. ATPlite luciferase biochemical, luminescence, 10 min; 0 = ATP-free wells, 1 = DMSO control. activation factor at 10 µM. 200,000 tested, under 10 active. AID 1027;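 active = luciferase activation factor, scaled between plate controls, of at least 2 with compound at 10 µM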
Target sequence (P08659 whole entry, looked up): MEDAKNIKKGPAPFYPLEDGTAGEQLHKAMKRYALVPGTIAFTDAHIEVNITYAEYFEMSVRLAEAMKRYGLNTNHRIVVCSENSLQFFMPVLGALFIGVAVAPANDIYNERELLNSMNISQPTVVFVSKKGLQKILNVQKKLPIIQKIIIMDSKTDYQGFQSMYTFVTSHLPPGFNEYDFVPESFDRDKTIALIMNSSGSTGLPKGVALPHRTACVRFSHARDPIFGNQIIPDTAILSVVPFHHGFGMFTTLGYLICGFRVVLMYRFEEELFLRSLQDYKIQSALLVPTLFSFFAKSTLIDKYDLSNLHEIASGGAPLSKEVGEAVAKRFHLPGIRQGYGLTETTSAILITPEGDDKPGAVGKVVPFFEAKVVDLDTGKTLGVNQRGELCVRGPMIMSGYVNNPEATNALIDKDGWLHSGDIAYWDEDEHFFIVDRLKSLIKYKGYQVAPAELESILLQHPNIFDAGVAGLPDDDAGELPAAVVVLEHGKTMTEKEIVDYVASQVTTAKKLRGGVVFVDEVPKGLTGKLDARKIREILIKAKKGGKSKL
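Material: Luciferase/luciferin reagent mix; Doses: test compounds dosed from 2 mM stocks in 100% DMSO; Schedule: 10 min incubation after luciferase reagent addition, room temperature; Measured by: luminescence from luciferase reaction; Read-out: luminescence gain marking luciferase activators.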
PPC-1+TRAIL kill: PPC-1 cancer cell killing with TRAIL present; cell killing (% activity), % at 4 µM or 5 µM; PPC-1 cells + TRAIL, ATPLite viability luminescence; hit rate 0.41% among 220,000;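 active = cell killing above 50% in the first pass at 4 µM, then a duplicate retest at 5 µM averaging 50% or more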
FLuc inh counter: counter-screen for luciferase assay inhibitors: firefly luciferase inhibition; inhibition, % at 10 µM; ATPLite firefly luciferase biochemical luminescence, 10 min; hit rate 1.5% among 200,000; P08659;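 active = inhibition above about 50% when tested at 10 µM, limit read from the data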
PPC-1 tox: PPC-1 cell cytotoxicity. AID 1447. PPC-1 viability, ATPlite luminescence, overnight. hit rate 50% among 1,200. cytotoxicity, % at 5 µM. shares compounds with PPC-1+TRAIL kill;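 active = reconfirmed compounds whose average cytotoxicity reaches 50% or more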
Numbers stand for hits; 0 = inactive; - = no result given.

SMILES | TRAIL sens C8 | FLuc stim CS | PPC-1+TRAIL kill | FLuc inh counter | PPC-1 tox
O=S(=O)(c1cccc(F)c1)N1CCN(c2nc(-c3cccnc3)nc3ccccc23)CC1 | 0 | - | - | - | -
Cc1ccc(-c2cc(=O)c3cc(Cl)ccc3[nH]2)cc1 | - | 0 | 65 | 57 | 60
COC(=O)c1ccc(S(=O)(=O)N2Cc3ccccc3C2)cc1 | 0 | 0 | 0 | 0 | -
ClCc1ncc(-c2ccc(Cl)cc2)o1 | 0 | 0 | 0 | 0 | 0
O=C(O)c1ccc2c(c1)C(=O)N(c1cccc(-c3nc4ccccc4s3)c1)C2=O | 0 | 0 | 0 | 0 | 0
CCn1cc(CN2CCc3c([nH]c4ccccc34)C2c2cccc(OC)c2OC)c(C)n1 (centres undefined) | 0 | 0 | 0 | 0 | -
O=C(CCc1nnc2n(Cc3ccc(F)cc3)c(=O)c3ccccc3n12)N1CCN(c2ccccn2)CC1 | 0 | - | - | - | -
COC(=O)c1sccc1NC(=O)c1ccc2c(c1)OCO2 | 0 | 0 | 0 | 0 | 0
COc1ccc(C(=O)N=c2nc3ccccn3s2)cc1 | 91 | 0 | 90 | 97 | 90
c1ccc(CCNc2nc(-c3ccccn3)nc3ccccc23)cc1 | 0 | - | 0 | - | -
COc1cccc(-c2noc(CCC(=O)NC3CCCCC3)n2)c1 | 0 | 0 | 0 | 0 | 0
O=C(O)CC(NC(=O)c1ccccc1NC(=O)c1ccccc1)C(=O)O (centres undefined) | 0 | 0 | 0 | 0 | 0
O=C(O)c1c2c(nc3ccccc13)/C(=C/c1ccc(O)cc1)CC2 | 58 | 0 | 0 | 96 | 0
COc1ccc(/C=N/Nc2nnc(Cc3ccccc3)c(=O)[nH]2)cc1OC | 67.9 | - | 59.2 | - | 58.9
Clc1ccc(-c2nnc(SCc3ccon3)o2)c(Cl)c1 | 48.2 | 0 | 0 | 77.9 | 0
CCCCNC(=O)CCC(=O)Nc1ccc2nc(N3CCC(C)CC3)cc(C)c2c1 | 0 | 0 | 0 | 0 | 0
O=C(Nc1cccc(S(=O)(=O)C(F)F)c1)c1ccc(S(=O)(=O)N2CCOCC2)cc1 | 0 | 0 | 0 | 0 | 0
COCCNC(=O)C1(C)CCCN(Cc2cn(C)c3ccccc23)C1 (centres undefined) | 0 | - | - | - | -
COc1cccc(-c2nnn(CC(=O)Nc3cc(OC)c(NC(=O)c4ccco4)cc3OC)n2)c1 | 0 | 0 | 0 | 0 | 0
COc1ccccc1-c1nc(-c2ccccn2)no1 | 73 | 0 | 63 | 88 | 63
O=C(O)c1ccc(NC2=C(Cl)C(=O)c3ccccc3C2=O)cc1 | 0 | - | 0 | - | -
Cc1cccc(NS(=O)(=O)c2cc(C(=O)N3CCc4ccccc4C3)ccc2Cl)c1C | 0 | 0 | 0 | 0 | 0
c1cncc(Nc2nc(-c3cccnc3)cs2)c1 | 0 | 0 | 0 | 0 | -
C/C(=N/OCc1ccc(Br)cc1)c1ccccn1 | 0 | 0 | 0 | 0 | -
CN(C)S(=O)(=O)c1ccc(C(=O)NCCOc2ccccc2)cc1 | 0 | 0 | 0 | 0 | 0
SMILES | TRAIL sens C8 | FLuc stim CS | PPC-1+TRAIL kill | FLuc inh counter | PPC-1 tox
O=C(NC1CC1)c1cccc(Nc2ccc(-c3ccc4c(c3)OCCO4)nn2)c1 | 72 | 0 | 69 | 83 | 66
CC(C)(C)C(=O)N1CCc2cc(-c3csc(N)n3)ccc21 | 86.5 | 0 | 82.5 | 96.0 | 83.1
Fc1ccc(CSc2nc3ccccc3[nH]2)cc1 | 0 | 0 | 0 | 0 | 0
Cc1ccc2[nH]c(-c3ccccc3)cc(=O)c2c1 | 53 | 0 | 69 | 86 | 68
COC(=O)[C@H](CCSC)NC(=O)N1CCC(C)CC1 | 0 | 0 | 0 | 0 | 0
Oc1ccc(-n2cnnn2)cc1 | 0 | 0 | 0 | 0 | 0
CCc1nc2c(OCc3cccc(Cl)c3)cccn2c1N(C)C(=O)Nc1ccccc1OC | 0 | - | - | - | -
O=C1CCC(=O)N1c1nc2nc(-c3ccccc3)cc(-c3ccccc3)n2n1 | 0 | 0 | 0 | 0 | 0
CC(=O)Oc1ccc(/C=C2/CCc3ccccc3C2=O)cc1 | 76.3 | - | 0 | - | 0
CC(C)(C)NC(=O)C(c1ccco1)N(Cc1ccc2c(c1)OCO2)C(=O)c1snc(C(N)=O)c1N (centres undefined) | 0 | - | - | - | -
CC(C)(C)c1ccc(NC(=O)COc2ccc(-n3ccnc3)cc2)cc1 | 0 | 0 | 0 | 0 | -
CN(C)CCCNc1c2c(nc3ccccc13)CCC2 | 0 | - | - | - | -
CCN(CC(=O)Nc1c(F)cccc1F)C(=O)c1cccn1C | 0 | - | - | - | -
CCOC(=O)N=Nc1c(O)n(CC(=O)OC)c2ccccc12 | 0 | 0 | 0 | 0 | -
NS(=O)(=O)c1cccc(NC(=O)c2cc(=O)c3ccccc3o2)c1 | 0 | - | - | - | -
C=CCn1c(N/N=C/c2ccc(O)cc2)nc2ccccc2c1=O | 0 | 0 | 0 | 82 | 0
Cc1cc(N)c2cc(NC(=O)/C=C/c3ccccc3Cl)ccc2n1 | 95.0 | - | 97.5 | - | 96.8
Cc1cccc(-n2ncc3c(N(C)C4CCCCC4)ncnc32)c1 | 88 | - | 80 | - | 82
COc1ccc(CNC(=O)CC[C@H]2O[C@@H](n3cnc4c(NC(=O)c5ccccc5)ncnc43)[C@H](O)[C@@H]2O)cc1 | 0 | - | - | - | -
CCc1nc(N2CCN(C(C)=O)CC2)c2c3c(sc2n1)CC(C(C)(C)C)CC3 (centres undefined) | 0 | - | - | - | -
COc1ccc(-c2cc(=O)c3cc(OC)ccc3[nH]2)cc1 | 73 | 0 | 65 | 87 | 62
COc1ccc(C(=O)N/C(=C/c2cccs2)c2nc3ccccc3[nH]2)cc1OC | 0 | 0 | 0 | 0 | -
NC(=O)c1ccsc1NC(=O)c1ccc2c(c1)CCCC2 | 85 | 0 | 78 | 91 | 76
CCCCCc1ccc(OCCCC[n+]2cccc(C)c2)c(CCCCC)c1 | 0 | 0 | 0 | 0 | 0
O=C(c1ccccc1)N1CCN(c2ncnc3c2cnn3-c2ccccc2)CC1 | 0 | 0 | 0 | 0 | -
SMILES | TRAIL sens C8 | FLuc stim CS | PPC-1+TRAIL kill | FLuc inh counter | PPC-1 tox
Cn1c(NCc2ccccc2)nc2cc(-c3ccccc3)sc2c1=O | 0 | - | - | - | -
Oc1ccc(N=Nc2ccc3c(c2)OCO3)c2ccccc12 | - | - | 0 | - | 0
O=[N+]([O-])c1ccc(N/N=C/c2sc(N3CCOCC3)nc2-c2ccccc2)c(S(=O)(=O)Nc2ccc(Cl)cc2)c1 | 0 | 0 | 0 | 0 | 0
CCN1/C(=C/C=C/C=C/c2sc3ccccc3[n+]2CC)Sc2ccccc21 | - | 0 | 0 | 0 | -
CC[C@@]1(O)C(=O)OCc2c1cc1n(c2=O)Cc2cc3c(N)cccc3nc2-1 | 0 | - | 0 | - | 0
O=C(NN=Cc1c(O)ccc2ccccc12)c1ccc2c(c1)OCO2 | 0 | - | - | - | -
COc1cccc(CNc2ncc(Br)cc2Br)c1O | 0 | 0 | 0 | 0 | -
CCOc1ccccc1C(=O)Nc1cccc(-c2ccc(N3CCOCC3)nn2)c1 | 0 | - | - | - | -
CCCOc1ccc(C(=O)C(c2ccccc2)N2CCOCC2)cc1 (centres undefined) | 0 | 0 | 0 | 0 | 0
CCCCCc1ccc(OCCCC[n+]2ccc(C)cc2)c(CCCCC)c1 | 0 | 0 | 0 | 0 | 0
Clc1cccc(-c2nc(-c3ccc(-c4nn[nH]n4)cc3)no2)c1 | 0 | - | - | - | -
COc1ccc(-c2nc(-c3ccncc3)no2)cc1 | 0 | - | - | - | -
O=C(Nc1ccc2c(c1)OCCO2)c1cncc(Br)c1 | 0 | 0 | 0 | 65.0 | 0
Cc1ccc(NC(=O)c2ccc(Cl)c(S(=O)(=O)N3CCCCC3)c2)nc1 | 0 | - | - | - | -
Cc1ccnc(NC(=O)/C=C/c2ccccc2Cl)c1 | 54.9 | 0 | 0 | 76.5 | 0
O=C(O)c1ccc(C=C(c2nc3ccccc3s2)c2nc3ccccc3s2)cc1 | 0 | 0 | 0 | 0 | -
O=C(N/N=C/c1ccccn1)c1cc([N+](=O)[O-])cc([N+](=O)[O-])c1 | 0 | 0 | 0 | 0 | -
CCOC(=O)c1c(C)[nH]c(C(=O)N(C)CC(=O)Nc2ccc(OCC)c(OCC)c2)c1C | 0 | - | - | - | -
